One may read the EC50 as the concentration needed to bring the measured effect to its halfway point. As a reminder, the CC50 is the concentration giving 50% cytotoxicity. Low values mean harm at low concentration, high ones better tolerance by the cells.

The source of these data is ChEMBL document CHEMBL1149851, “Pestalotheols A-D, bioactive metabolites from the plant endophytic fungus Pestalotiopsis theae” (J Nat Prod, 2008).

Where a name gives a salt, the structure may show the parent alone. Activity calls are given as the source filed them. The calls are words filed in the database; no cut-off is given here.

Data set [1] has as its system Human immunodeficiency virus 1. The experiment in a line: Inhibition of HIV1 LAI replication in C8166 cells after 4 days by ELISA. The format is functional, organism-based. The conditions noted are these: Human immunodeficiency virus 1, LAI, C8166, 96 h. The essentials:
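C8166 cells were infected with HIV-1 LAI (MOI 0.058) for 1.5 h at 37 °C, PBS-washed, and seeded at 3 × 10⁴/well with or without compounds; indinavir sulfate was the positive control. After 4 days, supernatant was inactivated with 0.5% Triton X-100 and diluted threefold. p24 was measured by capture ELISA (anti-p24 mAb coat, HRP-anti-p24, OPD, A490), and EC₅₀ was derived from p24 level.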
(An ELISA detects its analyte on a solid surface through an enzyme-linked reagent.)

Data set [2] is described as follows: Cytotoxicity against human C8166 cells after 4 days by MTT method. It is filed as cell-based. The essentials: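 C8166 cells were seeded at 3 × 10⁴/well with or without a range of test-compound concentrations, in triplicate. They were incubated 4 days at 37 °C in humid 5% CO₂, and viability was read by MTT. CC₅₀ is the concentration reducing viable cells by 50%.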
In general terms: Tetrazolium assays rely on reduction of a dye to a coloured formazan, in cell work by metabolically active cells.

Data set [3] can be described thus: Selectivity index, ratio of CC50 for human C8166 cells to EC50 for HIV1 LAI. It is filed as toxicity, cell-based. The conditions noted are these: read-out: Ratio CC50/EC50. The essentials:
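Index calculated as CC₅₀/EC₅₀. CC₅₀ came from a 4-day MTT viability assay in C8166 cells run in parallel with a 4-day HIV-1 LAI (MOI 0.058) replication assay in C8166 cells, whose EC₅₀ was read from p24 antigen capture ELISA.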

The next data set concerns Staphylococcus aureus. The experiment in a line: Antibacterial activity against Staphylococcus aureus ATCC 6538 assessed as zone of inhibition at 100 ug/disk after 24 hrs. It is filed as functional, organism-based. An outline of the steps:
(§1)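 Bacteria grown on Mueller-Hinton agar. Paper disks (6 mm) loaded with 100 µg test compound per disk were placed on the seeded agar surface. Plates were incubated at 37 °C for 24 h, then scored for the presence of a zone of inhibition.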

The next data set deals with Streptococcus mutans. The experiment in a line: Antibacterial activity against Streptococcus mutans ATCC 25175 assessed as zone of inhibition at 100 ug/disk after 24 hrs. The format is functional, organism-based. An outline of the steps:
as §1

In another data set the test system is Enterococcus faecalis. The experiment in a line: Antibacterial activity against Enterococcus faecalis ATCC 19433 assessed as zone of inhibition at 100 ug/disk after 24 hrs. It is filed as functional, organism-based. The essentials:
as §1

A further data set relates to Micrococcus luteus. As to the kind of experiment: Antibacterial activity against Sarcina lutea CMCC B28001 assessed as zone of inhibition at 100 ug/disk after 24 hrs. It is filed as functional, organism-based. An outline of the steps: as §1
The next data set has as its system Geotrichum candidum. As to the kind of experiment: Antifungal activity against Geotrichum candidum AS2.498 assessed as zone of inhibition at 100 ug/disk after 48 hrs.
A further data set deals with Candida albicans. The experiment in a line: Antifungal activity against Candida albicans ATCC 10231 assessed as zone of inhibition at 100 ug/disk after 48 hrs.
For the next data set, the system named is Aspergillus fumigatus. As to the kind of experiment: Antifungal activity against Aspergillus fumigatus ATCC 10894 assessed as zone of inhibition at 100 ug/disk after 48 hrs.

Molecule `CC(C)=C/C=C1/C[C@@H]2O[C@@H](C(C)(C)O)C[C@@]23O[C@H]3[C@@H]1O` [PESTALOTHEOL C] gave an EC50 in [1] of 16.1 µM. Further, half-maximal cytotoxicity in [2] (CC50 at 96 h) was put at 163 µM. In [3], the selectivity ratio came to 10.1. Besides, the outcome with Staphylococcus aureus, in the data set with Streptococcus mutans, with Enterococcus faecalis, in the data set with Micrococcus luteus, in the data set on Geotrichum candidum and with Candida albicans was inactive. The outcome in the data set on Aspergillus fumigatus was inactive.
Take `CC1(C)CC(=O)C2=C(O1)[C@H](O)[C@]1(O)C[C@H](C(C)(C)O)O[C@H]1C2`: the outcome in the data set on Staphylococcus aureus, with Streptococcus mutans, in the data set with Enterococcus faecalis, in the data set with Micrococcus luteus, in the data set on Geotrichum candidum and in the data set on Candida albicans was inactive. Besides, in the data set with Aspergillus fumigatus, the result was inactive.
Take `CC1(C)CC(=O)C2=C(C[C@]3(O)C[C@H](C(C)(C)O)O[C@H]3C2)O1`: the outcome in the data set on Staphylococcus aureus, in the data set with Streptococcus mutans, in the data set with Enterococcus faecalis, in the data set with Micrococcus luteus, in the data set on Geotrichum candidum and with Candida albicans was inactive. The outcome with Aspergillus fumigatus was inactive.
`CC(C)(C)NC(=O)[C@@H]1CN(Cc2cccnc2)CCN1C[C@@H](O)C[C@@H](Cc1ccccc1)C(=O)N[C@H]1c2ccccc2C[C@H]1O` [INDINAVIR SULFATE]: in data set [1], the half-maximal effective concentration (EC50) amounted to 0.00818 µM.
Consider `CC1(C)CC(=O)c2cc3c(cc2O1)C[C@H](C(C)(C)O)O3`, for which the outcome with Staphylococcus aureus, in the data set with Streptococcus mutans, in the data set on Enterococcus faecalis, in the data set with Micrococcus luteus, with Geotrichum candidum and in the data set on Candida albicans was inactive. Also, in the data set with Aspergillus fumigatus, the outcome was inactive.
